From ChEMBL document CHEMBL5335784, “Discovery of a novel 1,3,4-oxadiazol-2-one-based NLRP3 inhibitor as a pharmacological agent to mitigate cardiac and metabolic complications in an experimental model of diet-induced metaflammation” (Eur J Med Chem, 2023)
Activity calls are given as the source filed them. The rule behind the calls is not given here.

What was measured:
[1] = test system: Rattus norvegicus; test: Antiinflammatory activity against high fat diet fed-induced metaflammation Wistar rat model assessed as reduction in HFD-induced anthropometric alterations by measuring reduction in perirenal fat deposition at 20 mg/kg/day, ip administered for 4 weeks; type: functional, organism-based
In short: (§1)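 Male Wistar rats on high-fat diet (60% kcal fat) or standard diet for 12 weeks; 20 mg/kg/day i.p. or vehicle (saline, 2% DMSO, 5% Cremophor-EL) over the last 28 days. Body weight recorded weekly. After sacrifice, abdominal, epididymal, retroperitoneal and perirenal fat, liver and heart excised and weighed. Cardiac somatic index = heart weight/body weight ×100. n=6–7 per group.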

[2] = test system: Rattus norvegicus; test: Inhibition of ischemia/reperfusion-induced oxidative stress in ischemia/reperfusion-induced myocardial injury and high fat diet fed obese Wistar rat model assessed as increase in cardiac SOD activity at 20 mg/kg/day, ip administered for 4 weeks followed by excised heart exposed to global ischemia for 30 mins and reperfusion for 120 mins; type: functional, organism-based
In short: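 Same rat diet, dosing and ischemia/reperfusion protocol. LV homogenized in 50 mM Tris-HCl pH 8.2 with 1 mM DTPA and centrifuged at 20,000 x g for 20 min. Supernatant mixed with 0.2 mM pyrogallol, autoxidation followed at 420 nm for 3 min. Activity given as % pyrogallol autoxidation relative to sham; 1 U inhibits the rate by 50%.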

[3] = test system: Rattus norvegicus; test: (§2) Cardioprotective activity against ischemia/reperfusion-induced myocardial injury and standard diet fed Wistar rat model assessed as decrease in LDH activity in coronary effluents at 20 mg/kg/day, ip administered for 4 weeks followed by excised heart exposed to global ischemia for 30 mins and reperfusion for 120 mins and measured during first 30 mins of reperfusion by spectrophotometric analysis; type: functional, organism-based
In short: (§3)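 HFD or SD rats, dosed 20 mg/kg/day i.p. for the final 28 days, anaesthetised with ethyl carbamate (2 g/kg i.p.). Hearts Langendorff-perfused with Krebs–Henseleit buffer (pH 7.4, 37 °C, 12 ml/min); 40 min stabilization, 30 min global no-flow ischemia, 120 min reperfusion. Coronary effluent collected on ice before ischemia and at 10, 20, 30 min reperfusion; LDH activity by McQueen method. n=6–7.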

[4] = Drug metabolism in human serum assessed as half time for compound hydrolysis to 2-(5-(2-Chlorobenzyl)-2-oxo-1,3,4-oxadiazol-3(2H)-yl)acetic acid at 100 uM by RP-HPLC analysis; type: ADME, cell-free
In short: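 Compound at 100 μM final (from 10 mM DMSO stock) in human male AB serum held at 37 °C. Aliquots at intervals deproteinized with CH3CN/0.1% TFA, centrifuged, filtered and analysed by RP-HPLC against calibration standards. Pseudo-first-order t1/2 from exponential decay fit; three experiments.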

[5] = test system: Rattus norvegicus; test: Cardioprotective activity against myocardial ischemia/reperfusion injury-induced contractile impairment and standard diet fed Wistar rat model assessed as developed LVP recovery at 20 mg/kg/day, ip administered for 4 weeks followed by excised heart exposed to global ischemia for 30 mins and reperfusion for 120 mins and measured at the end of reperfusion (reference value: 43 +/-7 mmHg); type: functional
[6] = test system: Rattus norvegicus; test: Inhibition of ischemia/reperfusion-induced inflammation in ischemia/reperfusion-induced myocardial injury and standard diet fed Wistar rat model assessed as decrease in cardiac IL-1 beta level at 20 mg/kg/day, ip administered for 4 weeks followed by excised heart exposed to global ischemia for 30 mins and reperfusion for 120 mins by ELISA; type: functional, organism-based
In short: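 Male Wistar rats on standard or 60% kcal fat diet for 12 weeks; last 28 days i.p. 20 mg/kg/day in saline with 2% DMSO and 5% Cremophor-EL, or vehicle. Hearts perfused by Langendorff with KH buffer at 12 ml/min, 37°C, then 40 min stabilization, 30 min global no-flow ischemia and 120 min reperfusion. Cytokines measured in LV tissue; n=6–7 per group.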

[7] = test system: Rattus norvegicus; test: Antiinflammatory activity against high fat diet fed-induced metaflammation Wistar rat model assessed as reduction in HFD-induced anthropometric alterations by measuring reduction in heart weight at 20 mg/kg/day, ip administered for 4 weeks; type: functional, organism-based; in short: as §1
[8] = Stability of the compound in saline solution containing 2% DMSO and 5% Cremophor-EL measured at 4 degC for more than 7 days by RP-HPLC analysis; type: physicochemical; conditions: buffer, 168 h; time 7 day
In short: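 A 2 mg/mL solution in saline with 2% DMSO and 5% Cremophor-EL was kept at 4 °C or 25 °C for 7 days and analysed daily by RP-HPLC at 226/254 nm.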

[9] = test system: Rattus norvegicus; test: as §2, with “and high” for “and standard”, “fed obese” for “fed”, “first 10” for “first 30”; type: functional, organism-based; in short: as §3
[10] = Effect on Gal-3 level in standard diet fed Wistar rat plasma at 20 mg/kg/day, ip administered for 4 weeks; type: toxicity, organism-based; conditions: in vivo, 672 h
In short: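 Male Wistar rats on HFD or SD for 12 weeks received 20 mg/kg/day i.p. (saline, 2% DMSO, 5% Cremophor-EL) or vehicle for the last 28 days. Circulating IL-1β, TNF-α, BNP and Gal-3 quantified by ELISA in blood collected after sacrifice. n=6–7 per group.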

[11] = Effect on glyco-metabolic profile in standard diet fed Wistar rat assessed as effect on total cholesterol level in plasma at 20 mg/kg/day, ip administered for 4 weeks; type: toxicity, organism-based; conditions: in vivo, 672 h
In short: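 Rats fed HFD or SD for 12 weeks, dosed 20 mg/kg/day i.p. in saline/2% DMSO/5% Cremophor-EL during the final 28 days. Serum obtained after sacrifice by centrifuging blood at 2000 x g, 10 min, 4 °C. Glucose read by glucometer; total, HDL and LDL cholesterol and triglycerides measured with commercial kits. n=6–7 per group.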

[12] = test system: Rattus norvegicus; test: Cardioprotective activity against ischemia/reperfusion-induced myocardial injury and high diet fed obese Wistar rat model assessed as infarct size at 20 mg/kg/day, ip administered for 4 weeks followed by excised heart exposed to global ischemia for 30 mins and reperfusion for 120 mins and measured at the end of reperfusion by nitroblue tetrazolium staining based analysis (Rvb ~ 70+/-1%); type: functional; conditions: 672 h
In short: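 Hearts from HFD or SD rats (20 mg/kg/day i.p., last 28 days) Langendorff-perfused (KH buffer, 37 °C, 12 ml/min). After 40 min stabilization they underwent 30 min global ischemia and 120 min reperfusion. The LV was stained; unstained necrotic and stained viable tissue separated and weighed. Infarct size expressed as % of LV mass. n=6–7.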

[13] = test system: Rattus norvegicus; test: Antiinflammatory activity against high fat diet fed-induced metaflammation Wistar rat model assessed as reduction in HFD-induced anthropometric alterations by measuring reduction in retroperitoneal fat deposition at 20 mg/kg/day, ip administered for 4 weeks; type: functional, organism-based; in short: as §1
[14] = test system: Rattus norvegicus; test: Antiinflammatory activity against high fat diet fed-induced metaflammation Wistar rat model assessed as reduction in HFD-induced anthropometric alterations by measuring reduction in abdominal fat deposition at 20 mg/kg/day, ip administered for 4 weeks; type: functional, organism-based; in short: as §1
[15] = test system: Rattus norvegicus; test: as §2, with “first 20” for “first 30”; type: functional, organism-based; in short: as §3
[16] = Effect on developed LVP recovery in high diet fed obese Wistar rat model at 20 mg/kg/day, ip administered for 4 weeks (reference value: 54 +/-6 mmHg); type: toxicity, organism-based; conditions: in vivo, 672 h
[17] = test system: Rattus norvegicus; test: Inhibition of ischemia/reperfusion-induced NLRP3 inflammasome activation in ischemia/reperfusion-induced myocardial injury and high fat diet fed obese Wistar rat model assessed as decrease in NLRP3 protein expression at 20 mg/kg/day, ip administered for 4 weeks followed by excised heart exposed to global ischemia for 30 mins and reperfusion for 120 mins by immunoblot analysis; type: functional, organism-based
In short: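 Left ventricles from Langendorff hearts (30 min global ischemia/120 min reperfusion) of HFD or SD rats dosed 20 mg/kg/day i.p. for the final 28 days. Tissue homogenized in RIPA buffer with protease/phosphatase inhibitors. 50 μg protein run on 8% SDS-PAGE and immunoblotted for NLRP3 (1:500), normalized to β-actin by densitometry; n=4 per group.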

With `CCOC(=O)Cn1nc(Cc2ccccc2Cl)oc1=O` as the compound, how does the Activity [1] read?
Its Activity is “Active”.

What about the inhibition [2] of the same compound?
The inhibition was “Active”.

What about the Activity [3] of the same compound?
The Activity was “Active”.

What about the half-life at 100 µM [4] of the same compound?
Its half-life at 100 µM is 4 h.

And the Activity [5]?
The Activity was 80 mmHg.

What about the inhibition [6] of the same compound?
Its inhibition is “Active”.

What about the Activity [7] of the same compound?
The Activity was “Active”.

What about the Stability [8] of the same compound?
Its Stability is “Stable”.

What about the Activity [9] of the same compound?
Its Activity is “Active”.

What about the Activity [10] of the same compound?
Its Activity is “Non-Toxic”.

And the Activity [11]?
Its Activity is “Non-Toxic”.

What about the infarct size in vivo at 20 mg/kg/day [12] of the same compound?
Its infarct size in vivo at 20 mg/kg/day is ~61%.

What about the Activity [13] of the same compound?
The Activity was “Active”.

What about the Activity [14] of the same compound?
Its Activity is “Active”.

What about the Activity [15] of the same compound?
Its Activity is “Active”.

And the Activity [16]?
Its Activity is 64 mmHg.

And the inhibition [17]?
The inhibition was “Active”.
